Here are results for twelve compounds from ChEMBL document CHEMBL3407409, “Synthesis of diethyl 4-substituted-2,6-dimethyl-1,4-dihydropyridine-3,5-dicarboxylates as a new series of inhibitors against yeast α-glucosidase” (Eur J Med Chem, 2015).

pIC50, pKi: −log10 of the molar value. The source made the active and inactive calls. The calls are words filed in the database; no cut-off is given here. Where only a bound is given, the exact number is not on record here.

Test [1] addresses T1, Alpha-glucosidase MAL12 (Saccharomyces cerevisiae S288c, UniProt P53341). Put plainly: Inhibition of Saccharomyces cerevisiae alpha-glucosidase using p-nitrophenyl alpha-D-glucopyranoside as substrate preincubated for 15 mins measured up to 30 mins by spectrophotometry. In short, it runs like this: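 Yeast enzyme 0.2 U/mL held with graded inhibitor levels for 15 min at 37 °C in 0.1 M phosphate buffer pH 6.8, DMSO 7% final; p-nitrophenyl α-D-glucopyranoside 0.7 mM final added, A400 followed up to 30 min. DMSO-only control; % inhibition = 100 − (OD test/OD control) × 100.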

In another test the test system is 3T3. Briefly: Cytotoxicity against […] 3T3 cells by MTT assay. It counts as cell-based. The settings on record: Mus musculus, NIH3T3. In short, it runs like this: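 […] fibroblast 3T3 cells (2×10^5 cells/mL) grown overnight at 37 °C under CO2, then given serial dilutions (100–12.5 µg/mL) in DMEM with 5% FBS and penicillin/streptomycin. MTT (2 mg/mL in PBS) added for 4 h. Formazan dissolved in DMSO and read at 540 nm; viability taken as the OD ratio.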
On the technique in general: Formazan colour is commonly taken as a measure of viable cells.

Test [2] addresses T2, Beta-glucuronidase (Homo sapiens) (UniProt P08236).
T2 sequence (whole entry): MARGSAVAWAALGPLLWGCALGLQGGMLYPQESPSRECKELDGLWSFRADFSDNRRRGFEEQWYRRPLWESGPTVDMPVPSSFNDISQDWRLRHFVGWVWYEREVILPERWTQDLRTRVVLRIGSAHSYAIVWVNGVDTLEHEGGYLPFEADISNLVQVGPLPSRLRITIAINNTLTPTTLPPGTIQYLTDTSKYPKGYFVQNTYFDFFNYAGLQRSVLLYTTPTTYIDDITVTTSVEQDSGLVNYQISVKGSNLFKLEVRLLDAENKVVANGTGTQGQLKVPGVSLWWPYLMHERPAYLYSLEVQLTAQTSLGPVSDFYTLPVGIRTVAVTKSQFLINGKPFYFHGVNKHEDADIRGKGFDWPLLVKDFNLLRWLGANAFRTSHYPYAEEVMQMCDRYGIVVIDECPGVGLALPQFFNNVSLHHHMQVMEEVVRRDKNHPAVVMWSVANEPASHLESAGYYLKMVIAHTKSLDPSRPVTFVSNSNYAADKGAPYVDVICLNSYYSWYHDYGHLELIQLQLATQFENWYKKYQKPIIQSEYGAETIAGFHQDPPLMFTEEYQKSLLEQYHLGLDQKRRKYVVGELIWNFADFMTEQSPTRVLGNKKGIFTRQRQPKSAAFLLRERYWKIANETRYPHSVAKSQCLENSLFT
Briefly: Inhibition of beta-glucuronidase (unknown origin) using p-nitrophenyl-beta-D-glucuronide as substrate preincubated for 30 mins by spectrophotometry. In short, it runs like this:
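Enzyme (1 U) in 0.1 M acetate buffer held with compound (DMSO 2% final) at 37 °C for 30 min. Then 0.4 mM p-nitrophenyl-β-D-glucuronide added and p-nitrophenol read at 405 nm. Run in triplicate.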

Test [3] deals with Oligo-1,6-glucosidase IMA1 (Saccharomyces cerevisiae S288c) (UniProt P53051). Briefly: Ratio of acarbose IC50 to compound IC50 for Saccharomyces cerevisiae alpha-glucosidase using p-nitrophenyl alpha-D-glucopyranoside as substrate preincubated for 15 mins measured up to 30 mins by spectrophotometry.
Sequence of Oligo-1,6-glucosidase IMA1 (Saccharomyces cerevisiae S288c) (P53051 whole entry): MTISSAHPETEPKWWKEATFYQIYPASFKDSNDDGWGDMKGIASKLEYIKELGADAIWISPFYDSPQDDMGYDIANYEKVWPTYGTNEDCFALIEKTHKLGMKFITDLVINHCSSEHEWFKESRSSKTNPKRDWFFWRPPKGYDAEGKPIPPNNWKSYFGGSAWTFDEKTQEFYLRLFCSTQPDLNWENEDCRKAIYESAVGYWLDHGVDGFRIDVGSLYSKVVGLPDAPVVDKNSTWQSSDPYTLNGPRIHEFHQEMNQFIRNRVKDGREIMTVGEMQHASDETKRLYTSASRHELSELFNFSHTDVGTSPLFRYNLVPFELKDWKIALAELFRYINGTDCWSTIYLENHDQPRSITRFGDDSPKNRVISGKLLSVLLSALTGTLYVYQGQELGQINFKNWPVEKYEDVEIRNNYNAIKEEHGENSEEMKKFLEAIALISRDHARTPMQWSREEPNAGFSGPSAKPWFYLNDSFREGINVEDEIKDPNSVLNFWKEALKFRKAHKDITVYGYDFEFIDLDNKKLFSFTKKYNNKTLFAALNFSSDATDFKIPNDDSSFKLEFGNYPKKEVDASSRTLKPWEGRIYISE
Test [4] deals with T1, Alpha-glucosidase MAL12. Briefly: Competitive inhibition of Saccharomyces cerevisiae alpha-glucosidase using p-nitrophenyl alpha-D-glucopyranoside as substrate preincubated for 15 mins by Lineweaver-Burk plot method.
Test [5] deals with Carbonic anhydrase 2 (Bos taurus) (UniProt P00921). Put plainly: Inhibition of purified bovine erythrocyte carbonic anhydrase 2 using 4-PNA as substrate preincubated for 15 mins by spectrophotometry. In short, it runs like this:
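Bovine erythrocyte CA-II (0.1 mg/mL stock) in 20 mM HEPES-Tris pH 7.4, DMSO 10% final, preincubated with compound for 15 min. Reaction started with 0.7 mM 4-nitrophenyl acetate (in ethanol). 4-Nitrophenol read at 400 nm each minute for 30 min. Triplicates at several concentrations.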

A further test has as its system Serpentes. Put plainly: Inhibition of snake venom phosphodiesterase-1 using bis-(p-nitropheny1) phosphate as substrate preincubated for 30 mins by spectrophotometry. In short, it runs like this: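 Snake venom enzyme, 0.000742 U/well final, in 33 mM Tris–HCl pH 8.8 with 30 mM Mg-acetate. Pre-incubated 30 min with test samples. Substrate bis-(p-nitrophenyl) phosphate at 0.33 mM. Rate of p-nitrophenol release (change in OD/min) followed at 410 nm, 37 °C, in microplate format. Cysteine and EDTA used as positive controls. Run in triplicate.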

The target in test [6] is T1, Alpha-glucosidase MAL12. Briefly: Non-competitive inhibition of Saccharomyces cerevisiae alpha-glucosidase using p-nitrophenyl alpha-D-glucopyranoside as substrate preincubated for 15 mins by Lineweaver-Burk plot method. In short, it runs like this: (§1)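 Kinetics on the yeast enzyme: 1/rate plotted against 1/substrate (Lineweaver-Burk) at several inhibitor levels, e.g. 60, 70 and 80 µM, to see effects on Km and Vmax. Ki taken from a replot of Lineweaver-Burk slopes against inhibitor concentration and checked by Dixon plot (1/rate against inhibitor concentration). Points are the mean of three experiments.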

The target in test [7] is Oligo-1,6-glucosidase IMA1 (Saccharomyces cerevisiae S288c) (UniProt P53051). Put plainly: Non-competitive inhibition of Saccharomyces cerevisiae alpha-glucosidase using p-nitrophenyl alpha-D-glucopyranoside as substrate preincubated for 15 mins by Dixon plot method. In short, it runs like this: as §1

T1 sequence (P53341 whole entry): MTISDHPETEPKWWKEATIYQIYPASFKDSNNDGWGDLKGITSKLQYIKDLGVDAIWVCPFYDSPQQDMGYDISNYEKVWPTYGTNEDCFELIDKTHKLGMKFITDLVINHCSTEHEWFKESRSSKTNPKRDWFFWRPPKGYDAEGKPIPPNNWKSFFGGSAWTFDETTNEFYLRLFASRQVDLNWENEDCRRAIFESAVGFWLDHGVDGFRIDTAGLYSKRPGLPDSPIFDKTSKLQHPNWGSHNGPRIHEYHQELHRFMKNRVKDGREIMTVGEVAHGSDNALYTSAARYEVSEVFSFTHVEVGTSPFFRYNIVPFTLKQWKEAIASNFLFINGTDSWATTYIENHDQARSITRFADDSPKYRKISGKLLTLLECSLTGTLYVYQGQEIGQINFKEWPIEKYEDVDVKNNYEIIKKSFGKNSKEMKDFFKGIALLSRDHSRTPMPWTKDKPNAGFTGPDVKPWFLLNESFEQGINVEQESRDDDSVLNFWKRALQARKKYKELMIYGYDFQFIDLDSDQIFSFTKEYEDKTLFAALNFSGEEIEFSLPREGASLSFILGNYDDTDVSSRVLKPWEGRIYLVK
Sequence of Carbonic anhydrase 2 (Bos taurus) (P00921 2-260 limits assumed): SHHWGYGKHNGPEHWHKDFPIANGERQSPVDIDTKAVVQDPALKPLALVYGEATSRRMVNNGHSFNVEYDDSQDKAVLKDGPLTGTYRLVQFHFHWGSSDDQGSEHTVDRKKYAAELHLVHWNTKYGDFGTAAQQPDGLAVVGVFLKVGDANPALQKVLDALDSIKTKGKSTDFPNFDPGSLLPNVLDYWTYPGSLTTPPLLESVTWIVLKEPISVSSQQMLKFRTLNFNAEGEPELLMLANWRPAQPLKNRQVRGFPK

With `CCOC(=O)C1=C(C)NC(C)=C(C(=O)OCC)C1c1ccc([N+](=O)[O-])cc1`, the negative-log IC50 (pIC50) at Alpha-glucosidase MAL12 [1] is 4.29; with 3T3, below 4.52. In addition, the figures for the inhibition (in [2]; in test [5]; in the test on Serpentes) were 14.1%, 9.7% and 20.3%, respectively. Moreover, in test [3], the Ratio IC50 was found to be 18. This compound showed a pKi on Alpha-glucosidase MAL12 [4] of 4.18.
For the compound `CCOC(=O)C1=C(C)NC(C)=C(C(=O)OCC)C1c1cccc([N+](=O)[O-])c1`, the pIC50 on Alpha-glucosidase MAL12 [1] was 4.46; in the test with 3T3, below 4.52. In addition, the inhibition was determined as 22.3% in [2], 11.7% in test [5] and 11.4% in the test with Serpentes. In addition, the negative logarithm of the Ki (pKi) at Alpha-glucosidase MAL12 [6] is 4.60. For the same compound, the Ratio IC50 in [3] came out at 26. The inhibition entry in [7] was “Active”.
In turn, `CCCCC1C(C(=O)OCC)=C(C)NC(C)=C1C(=O)OCC` gave a pIC50 against Alpha-glucosidase MAL12 [1] of 3.91.
In the case of `CCOC(=O)C1=C(C)NC(C)=C(C(=O)OCC)C1c1ccc(SC)cc1`, the values for the pIC50 at Alpha-glucosidase MAL12 [1] and with 3T3 were 4.01 and below 4.52, respectively.
The matching figures for `CCOC(=O)C1=C(C)NC(C)=C(C(=O)OCC)C1c1ccc(OCC)cc1`: 3.91 and below 4.52.
The matching figures for `CCOC(=O)C1=C(C)NC(C)=C(C(=O)OCC)C1c1ccc(C)cc1`: 3.93 and below 4.52.
Regarding `CCOC(=O)C1=C(C)NC(C)=C(C(=O)OCC)C1c1ccc(Cl)cc1`, the pIC50 on Alpha-glucosidase MAL12 [1] was 4.14; in the test with 3T3, 4.56.
The matching figures for `CCOC(=O)C1=C(C)NC(C)=C(C(=O)OCC)C1CCc1ccccc1`: 3.95 and 4.57.
The matching figures for `CCOC(=O)C1=C(C)NC(C)=C(C(=O)OCC)C1c1ccc(O)c(O)c1`: 3.56 and 4.54.
On to `CCOC(=O)C1=C(C)NC(C)=C(C(=O)OCC)C1c1ccccc1F`, for which the pIC50 is 4.22 on Alpha-glucosidase MAL12 [1] and below 4.52 in the test on 3T3.
Take `CCOC(=O)C1=C(C)NC(C)=C(C(=O)OCC)C1c1ccc(OC)cc1`: the figures for the pIC50 at Alpha-glucosidase MAL12 [1] and in the test with 3T3 were 4.19 and below 4.52, respectively. Also, the inhibition in [2] was found to be 12.4%; with Serpentes, 8.1%. In addition, the inhibition result in test [5] was “inactive”.
The matching figures for `CCOC(=O)C1=C(C)NC(C)=C(C(=O)OCC)C1c1cccs1`: 4.13, below 4.52, “inactive”, 8% and “inactive”.

The pIC50 is the IC50 on a negative log10 scale, so that one unit is a factor of ten. Lower therefore signals a large IC50. By inhibition is commonly meant the share of the control response that was lost under treatment. Usually pKi stands for −log10 of the Ki, conventionally taken in molar units. The low end stands for a high Ki, the high end for a low Ki.
